# Laboratory results: ChEMBL document CHEMBL4425098, “Thiolactomycin-Based Inhibitors of Bacterial β-Ketoacyl-ACP Synthases with in Vivo Activity” (J Med Chem, 2016)
# Calls of active or inactive are those of the source. No cut-off for these calls is given here.
# Experiments:
# [1] = test system: Mycobacterium tuberculosis; test: Binding affinity to Mycobacterium tuberculosis wild type FabB expressed in Mycobacterium smegmatis MC2 155 by WaterLOGSY-based competition assay
# [2] = target: T1, 3-oxoacyl-[acyl-carrier-protein] synthase 2 (Staphylococcus aureus, UniProt Q5TKS0); test: Binding affinity to Staphylococcus aureus wild type FabF expressed in Escherichia coli BL21 (DE3) PlysS cells by intrinsic tryptophan fluorescence quenching-based fluorimetric method
# T1 sequence (Q5TKS0 whole entry): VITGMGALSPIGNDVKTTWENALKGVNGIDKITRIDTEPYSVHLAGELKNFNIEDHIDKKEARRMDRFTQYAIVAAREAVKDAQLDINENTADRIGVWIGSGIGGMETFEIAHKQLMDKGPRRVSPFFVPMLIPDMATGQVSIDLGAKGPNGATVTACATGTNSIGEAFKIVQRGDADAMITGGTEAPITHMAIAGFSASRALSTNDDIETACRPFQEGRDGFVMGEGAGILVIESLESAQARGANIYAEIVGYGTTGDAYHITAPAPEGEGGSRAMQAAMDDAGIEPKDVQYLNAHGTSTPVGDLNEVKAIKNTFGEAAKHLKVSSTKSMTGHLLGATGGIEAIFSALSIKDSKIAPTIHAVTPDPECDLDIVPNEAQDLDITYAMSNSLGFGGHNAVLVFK
# [3] = test system: Burkholderia pseudomallei; test: Antibacterial activity against Burkholderia pseudomallei after 18 to 24 hrs by Alamar blue dye-based colorimetric assay; assay type: functional
# Staphylococcus aureus [4] = test: Antibacterial activity against methicillin-sensitive Staphylococcus aureus RN4220 after 18 to 24 hrs by Alamar blue dye-based colorimetric assay; assay type: functional
# Method in brief: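 Two-fold serial dilutions from 512 down to 0.25 μg/mL in CAMHB (microbroth dilution); incubated 37 °C for 18–24 h, then Alamar Blue added for a further 4 h. Absorbance read at 570 and 600 nm; percent growth reduction plotted against concentration, MIC90 from non-linear regression; growth and MICs confirmed by optical density.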
# [5] = test system: Mycobacterium tuberculosis; test: Antibacterial activity against Mycobacterium tuberculosis H37Rv after 6 days by Alamar blue dye-based colorimetric assay; assay type: functional; conditions: 144 h
# Method in brief: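 M. tuberculosis H37Rv grown to early-mid log phase in Middlebrook 7H9 with 10% OADC and 0.05% Tween 80, added to 1:2 serial compound dilutions, and grown for 6 days at 37°C. Alamar blue then added for a further 24 h. MIC taken as the concentration preventing visible growth and Alamar blue reduction in all replicates.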
# [6] = target: 3-oxoacyl-[acyl-carrier-protein] synthase 2 (Staphylococcus aureus, UniProt Q5TKS0, C165Q); test: Binding affinity to Staphylococcus aureus FabF C165Q mutant expressed in Escherichia coli BL21 (DE3) PlysS cells by intrinsic tryptophan fluorescence quenching-based fluorimetric method
# Method in brief: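 Kd by quenching of intrinsic tryptophan fluorescence (excitation 280 nm, emission 337 nm). Inhibitor stocks in DMSO or buffer were titrated into 1 μM His-tag-purified enzyme in 50 mM Tris-HCl, 150 mM NaCl, 1 mM DTT, pH 8.5. mtFabB was expressed in M. smegmatis MC²155; saFabF was expressed in E. coli BL21(DE3) pLysS.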
# Klebsiella pneumoniae = test: Antibacterial activity against Klebsiella pneumoniae KPC2ST258 infected in Swiss Webster mouse assessed as survival time at 100 mg/kg, sc administered 1, 12 and 24 hrs post infection measured every 12 hrs for 7 days; assay type: functional
# Method in brief: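 K. pneumoniae KPC2ST258 was given IP as 5×10⁶ cfu in BHI broth. Drugs in saline/PEG400/ethanol (40/20/40) were injected SC at 100 mg/kg/inj at 1, 12 and 24 h post infection. Mice were checked every 12 h for 7 days, n=8–10 per group. Average survival time was compared with vehicle by one-tailed t test.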
# Staphylococcus aureus [7] = test: Antibacterial activity against methicillin-resistant Staphylococcus aureus BAA 1762 after 18 to 24 hrs by Alamar blue dye-based colorimetric assay; assay type: functional
# Francisella tularensis = test: Antibacterial activity against Francisella tularensis LVS after 18 to 24 hrs by Alamar blue dye-based colorimetric assay; assay type: functional
# THP-1 = test: Cytotoxicity against human THP1 cells at < 100 ug/ml after 2 days by Alamar blue assay; assay type: cell-based; conditions: thp-1, 48 h
# Yersinia pestis = test: Antibacterial activity against Yersinia pestis A1122 after 18 to 24 hrs by Alamar blue dye-based colorimetric assay; assay type: functional
# Staphylococcus aureus [8] = test: Antibacterial activity against methicillin-resistant Staphylococcus aureus BAA 1762 infected in Swiss Webster mouse assessed as increase in survival rate at 100 mg/kg, sc administered 1 and 25 hrs post infection measured twice a day for 5 days relative to vehicle-treated control; assay type: functional, organism-based
# Method in brief: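 Mice made neutropenic with cyclophosphamide 4 days and 1 day before infection. MRSA BAA 1762 was given IP as 0.5 mL of 5×10⁷ cells/mL in BHI. Analogues in water/ethanol, or vancomycin in water, were dosed SC at 100 mg/kg/inj at 1 and 25 h post infection. Survival was checked every 12 h for 5 days, n=6–7 per group. Average survival time was compared with vehicle by one-tailed t test.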
compound,measurement,setting,value
C=C/C(C)=C/[C@@]1(C)SC(=O)C(C)=C1O [THIOLACTOMYCIN],Activity,[1],inactive
same,Kd,[2],107 µM
same,MIC,[3],8 µg/mL
same,MIC90,Staphylococcus aureus [4],75 µg/mL
same,MIC90,[5],3.1 µg/mL
same,Kd,[6],88 µM
same,MSD,Klebsiella pneumoniae,3.25 days
same,MIC90,Staphylococcus aureus [7],75 µg/mL
same,MIC90,Francisella tularensis,2.8 µg/mL
same,Activity,THP-1,Non-Toxic
same,MIC90,Yersinia pestis,8 µg/mL
same,Activity,Staphylococcus aureus [8],Active
